{"source": "paper PMC6648853", "about": "(ACS Omega, 2019)", "key": {"NCI-H460/R": {"tested_on": "NCI-H460/R", "test": "MTT assay, NCI-H460/R", "format": "cell-based", "conditions": "Homo sapiens, NCI-H460, 72 h, read-out: GI50 (50% cell growth inhibition)", "outline": "(§1)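 Cells were grown in RPMI 1640 with 10% FBS and penicillin–streptomycin at 37 °C in 5% CO2. The P-gp-overexpressing NCI-H460/R line was derived from NCI-H460 by stepwise doxorubicin (5–100 nM, 3 months). Test compound (2.5–50 μM) ran 72 h, then MTT (1 mg/mL) 4 h at 37 °C. Formazan was dissolved in DMSO and read at 540 nm. Viability was relative to untreated cells, giving GI50. At least two independent experiments were run in triplicate. Paclitaxel served as positive control.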"}, "NCI-H460": {"tested_on": "NCI-H460", "test": "MTT assay, NCI-H460", "format": "cell-based, human", "conditions": "for GI50: Homo sapiens, NCI-H460, 72 h, read-out: GI50 (50% cell growth inhibition)", "outline": "as §1"}, "MCR-5 [1]": {"tested_on": "MCR-5", "test": "MTT assay, MCR-5 normal lung cells", "format": "cell-based", "conditions": "Homo sapiens, MCR5, 72 h, read-out: GI50 (50% cell growth inhibition)", "outline": "as §1"}, "MCR-5 [2]": {"tested_on": "MCR-5", "conditions": "read-out: cytotoxicity class (GI50); cited from earlier work"}, "Molt-3": {"tested_on": "Molt-3", "conditions": "read-out: cytotoxicity class (GI50); Molt-3, leukemia/lymphoma; cited from earlier work"}, "MEL-1": {"tested_on": "MEL-1", "conditions": "read-out: cytotoxicity class (GI50); MEL-1, leukemia/lymphoma; cited from earlier work"}, "HL-60": {"tested_on": "HL-60", "conditions": "read-out: cytotoxicity class (GI50); HL-60, leukemia/lymphoma; cited from earlier work"}, "AGS": {"tested_on": "AGS", "conditions": "read-out: cytotoxicity class (GI50), gastric; cited from earlier work"}, "MV-3": {"tested_on": "MV-3", "conditions": "read-out: cytotoxicity class (GI50); cited from earlier work"}, "PaCa-2": {"tested_on": "PaCa-2", "conditions": "read-out: cytotoxicity class (GI50); cited from earlier work"}, "MDA-MB-231": {"tested_on": "MDA-MB-231", "test": "sulfurhodamine B", "format": "cell-based", "conditions": "Homo sapiens, MDA-MB-231, 48 h, read-out: GI50 (50% cell growth inhibition)", "outline": "(§2)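 Cells were kept at 37 °C in 5% CO2 with 10% FBS and penicillin–streptomycin. MDA-MB-231 were grown in DMEM, the others in RPMI 1640. Cells were seeded at 5.0 × 10^3/well and left 24 h before serial dilutions of test compound (1.85–150 μM) for 48 h. Cells were fixed with 10% TCA, stained with 0.4% SRB and washed with 1% acetic acid. Bound dye was dissolved in 10 mM Tris (pH 10.5) and read at 510 nm. Doxorubicin served as positive control.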"}, "MCF-7": {"tested_on": "MCF-7", "test": "sulfurhodamine B", "format": "cell-based", "conditions": "Homo sapiens, MCF7, 48 h, read-out: GI50 (50% cell growth inhibition)", "outline": "as §2"}, "HCT116": {"tested_on": "HCT116", "test": "sulfurhodamine B", "format": "cell-based", "conditions": "Homo sapiens, HCT-116, 48 h, read-out: GI50 (50% cell growth inhibition)", "outline": "as §2"}}, "note": "Read-outs that look alike come from different tables or passages of the source. Marks after values point to notes of the source that are not given here.", "data": [{"smiles": "CC(=O)O[C@H]1C(=O)[C@@]2(C)[C@H]([C@H](OC(=O)c3ccccc3)[C@]3(O)C[C@H](OC(=O)[C@H](O)[C@@H](NC(=O)c4ccccc4)c4ccccc4)C(C)=C1C3(C)C)[C@]1(OC(C)=O)CO[C@@H]1C[C@@H]2O", "note": "[PCX, Paclitaxel]", "values": [{"measurement": "GI50", "setting": "NCI-H460/R", "result": 0.117, "unit": "µM"}, {"measurement": "GI50", "setting": "NCI-H460", "result": 0.0006, "unit": "µM"}, {"measurement": "Selectivity index, SI = GI50(MCR-5)/GI50(NCI-H460)", "setting": "NCI-H460; MCR-5 vs NCI-H460, MTT assay", "result": "PCX 872***"}, {"measurement": "GI50", "setting": "MCR-5 [1]", "result": 0.523, "unit": "µM"}]}, {"smiles": "CC(C)C1=C(O)C(=O)C2=C(CC[C@H]3C(C)(C)CCC[C@]23C)C1=O", "note": "[R1 = H, R2 = H, R3 = OH, royleanone]", "values": [{"measurement": "GI50", "setting": "MCR-5 [2]", "result": "10 to 30", "unit": "µM"}, {"measurement": "GI50", "setting": "Molt-3", "result": "10 to 30", "unit": "µM"}, {"measurement": "GI50", "setting": "MEL-1", "result": "> 30", "unit": "µM"}, {"measurement": "GI50", "setting": "HL-60", "result": "> 30", "unit": "µM"}, {"measurement": "GI50", "setting": "AGS", "result": "> 30", "unit": "µM"}, {"measurement": "GI50", "setting": "MV-3", "result": "> 30", "unit": "µM"}, {"measurement": "GI50", "setting": "PaCa-2", "result": "> 30", "unit": "µM"}]}, {"smiles": "O=C(/C=C/c1ccc(O)c(O)c1)O[C@H](Cc1ccc(O)c(O)c1)C(=O)O", "note": "[(1), rosmarinic acid]", "values": [{"measurement": "GI50", "setting": "MDA-MB-231", "result": "> 100", "unit": "µM"}, {"measurement": "GI50", "setting": "NCI-H460/R", "result": "> 100", "unit": "µM"}, {"measurement": "GI50", "setting": "NCI-H460", "result": "> 100", "unit": "µM"}, {"measurement": "GI50", "setting": "MCR-5 [1]", "result": "> 100", "unit": "µM"}]}, {"smiles": "COc1cccc2c1C(=O)c1c(O)c3c(c(O)c1C2=O)C[C@@](O)(C(=O)CO)C[C@@H]3O[C@H]1C[C@H](N)[C@H](O)[C@H](C)O1", "note": "[DOX, Doxorubicin]", "values": [{"measurement": "GI50", "setting": "MDA-MB-231", "result": 0.072, "unit": "µM"}, {"measurement": "GI50", "setting": "MCF-7", "result": 0.16, "unit": "µM"}, {"measurement": "GI50", "setting": "HCT116", "result": 0.125, "unit": "µM"}]}]}
